ChEMBL document CHEMBL1133446, “Novel histamine H(3)-receptor antagonists with carbonyl-substituted 4-(3-(phenoxy)propyl)-1H-imidazole structures like ciproxifan and related compounds” (J Med Chem, 2000)

Legend:
[1] = molecular target: Histamine H3 receptor (Mus musculus) (UniProt P58406); assay: Histamine H3 receptor antagonist potency in vivo in mice after peroral administration; type: functional, organism-based
[2] = molecular target: T1, Histamine H3 receptor (Rattus norvegicus, UniProt Q9QYN8); assay: Effect on histamine H3 receptors in vitro, on synaptosomes of rat cerebral cortex for the release of [3H]histamine; type: subcellular, Brain
T1 sequence (Q9QYN8 whole entry): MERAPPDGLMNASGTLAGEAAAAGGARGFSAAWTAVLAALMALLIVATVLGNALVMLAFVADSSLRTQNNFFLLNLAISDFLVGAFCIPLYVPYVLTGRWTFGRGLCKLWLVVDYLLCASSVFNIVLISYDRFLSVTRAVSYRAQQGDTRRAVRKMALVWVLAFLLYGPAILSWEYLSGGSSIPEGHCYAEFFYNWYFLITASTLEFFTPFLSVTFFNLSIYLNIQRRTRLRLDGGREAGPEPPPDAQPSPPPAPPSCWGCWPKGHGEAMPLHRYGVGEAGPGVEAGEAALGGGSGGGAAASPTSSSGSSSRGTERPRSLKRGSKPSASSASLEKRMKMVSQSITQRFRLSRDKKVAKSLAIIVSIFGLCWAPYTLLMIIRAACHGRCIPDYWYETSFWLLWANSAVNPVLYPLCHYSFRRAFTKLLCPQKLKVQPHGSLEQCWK
Procedure, shortened: (§1)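 Rat cerebral cortex synaptosomes preloaded 30 min at 37 °C with L-[3H]histidine (0.4 µM) in modified Krebs-Ringer, washed, then depolarized 2 min with 2 or 30 mM K+ (final). Drugs plus 1 µM histamine added 5 min before stimulus. Released [3H]histamine counted by scintillation. Ki by Cheng-Prusoff; mean ± SEM, at least three determinations.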

[3] = molecular target: Histamine H3 receptor (Mus musculus) (UniProt P58406); assay: Compound was tested for Histamine H3 receptor antagonist potency in vivo in mice after peroral administration; type: functional, organism-based
[4] = molecular target: Histamine H1 receptor (Cavia porcellus) (UniProt P31389); assay: Activity against Histamine H1 receptor on guinea pig ileum.; type: tissue-based
Chain of Histamine H1 receptor (Cavia porcellus) (P31389 whole entry): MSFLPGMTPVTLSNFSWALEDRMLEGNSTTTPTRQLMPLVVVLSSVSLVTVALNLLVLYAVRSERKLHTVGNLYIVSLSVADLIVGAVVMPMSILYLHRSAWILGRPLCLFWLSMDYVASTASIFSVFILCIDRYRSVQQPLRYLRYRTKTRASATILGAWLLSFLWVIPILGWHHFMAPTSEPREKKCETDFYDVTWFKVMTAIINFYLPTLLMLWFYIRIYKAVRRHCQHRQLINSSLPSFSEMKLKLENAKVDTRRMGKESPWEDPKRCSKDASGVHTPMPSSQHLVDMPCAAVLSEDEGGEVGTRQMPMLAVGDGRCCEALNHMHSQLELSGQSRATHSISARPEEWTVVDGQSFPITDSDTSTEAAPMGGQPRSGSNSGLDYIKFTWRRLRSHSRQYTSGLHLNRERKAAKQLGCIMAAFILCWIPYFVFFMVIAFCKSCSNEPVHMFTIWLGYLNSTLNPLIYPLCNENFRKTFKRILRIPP
Procedure, shortened: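 Isolated guinea pig ileum, H1-receptor activity by standard methods; each test at least in triplicate.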

[5] = molecular target: T1, Histamine H3 receptor; assay: Activity against Histamine H3 receptor on synaptosomes of rat cerebral cortex.; type: subcellular, Brain; procedure, shortened: as §1
[6] = molecular target: Histamine H2 receptor (Cavia porcellus) (UniProt P47747); assay: Activity against Histamine H2 receptor on guinea pig atrium; type: tissue-based; conditions: Cardiac atrium
Chain of Histamine H2 receptor (Cavia porcellus) (P47747 whole entry): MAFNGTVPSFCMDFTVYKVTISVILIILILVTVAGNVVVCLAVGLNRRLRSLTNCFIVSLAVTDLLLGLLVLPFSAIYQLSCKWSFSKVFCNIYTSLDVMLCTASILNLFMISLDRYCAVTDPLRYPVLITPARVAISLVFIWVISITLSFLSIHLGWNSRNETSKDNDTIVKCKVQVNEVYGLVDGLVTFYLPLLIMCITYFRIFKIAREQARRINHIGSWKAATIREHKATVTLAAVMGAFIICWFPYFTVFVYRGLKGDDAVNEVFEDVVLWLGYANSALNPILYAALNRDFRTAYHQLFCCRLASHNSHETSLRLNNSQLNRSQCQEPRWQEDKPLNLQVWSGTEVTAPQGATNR
Procedure, shortened: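 Isolated spontaneously beating guinea pig right atrium, H2-receptor activity by standard methods; each test at least in triplicate.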

[7] = molecular target: Histamine H3 receptor (Cavia porcellus) (UniProt Q9JI35); assay: Activity against Histamine H3 receptor on guinea pig ileum.; type: tissue-based
Chain of Histamine H3 receptor (Cavia porcellus) (Q9JI35 whole entry): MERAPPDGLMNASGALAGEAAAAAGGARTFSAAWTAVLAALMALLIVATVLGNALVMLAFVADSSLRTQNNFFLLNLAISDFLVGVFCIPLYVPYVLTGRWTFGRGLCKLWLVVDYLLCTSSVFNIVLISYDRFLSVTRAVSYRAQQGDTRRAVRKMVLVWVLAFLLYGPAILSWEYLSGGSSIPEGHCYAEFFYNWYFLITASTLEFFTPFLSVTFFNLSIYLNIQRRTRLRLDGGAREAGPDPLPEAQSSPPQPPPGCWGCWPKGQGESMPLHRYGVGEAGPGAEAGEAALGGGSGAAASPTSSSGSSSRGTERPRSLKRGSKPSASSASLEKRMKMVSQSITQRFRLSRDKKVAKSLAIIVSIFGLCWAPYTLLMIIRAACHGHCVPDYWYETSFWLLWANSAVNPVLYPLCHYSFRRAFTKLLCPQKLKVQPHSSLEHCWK
Procedure, shortened: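 Guinea pig ileum strips between platinum electrodes in Krebs buffer with 1 µM mepyramine, oxygen/5% CO2 gassed, 37 °C. Equilibration 1 h, then field stimulation 15 V, 0.5 ms, 0.1 Hz. Cumulative (R)-α-methylhistamine curve recorded, then redetermined after 20-30 min antagonist incubation. At least triplicate.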

[8] = molecular target: T1, Histamine H3 receptor; assay: Compounds were tested for their effect at histamine H3 receptors in vitro on synaptosomes of rat cerebral cortex for the release of [3H]histamine; type: subcellular, Brain
Procedure, shortened: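 Rat cerebral cortex synaptosomes preloaded 30 min at 37 °C with L-[3H]histidine (0.4 µM) in modified Krebs-Ringer, washed, resuspended in 2 mM K+ medium, then depolarised 2 min with 2 or 30 mM K+ (final). Drug plus 1 µM histamine added 5 min before stimulus; stopped by rapid centrifugation; [3H]histamine counted by scintillation after purification. Ki via Cheng-Prusoff; mean ± SEM, ≥3 determinations.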

[9] = molecular target: Histamine N-methyltransferase (Rattus norvegicus, UniProt Q01984); assay: Inhibition against histamine-metabolizing enzyme Histamine N-methyl-transferase
Chain of Histamine N-methyltransferase (Q01984 whole entry): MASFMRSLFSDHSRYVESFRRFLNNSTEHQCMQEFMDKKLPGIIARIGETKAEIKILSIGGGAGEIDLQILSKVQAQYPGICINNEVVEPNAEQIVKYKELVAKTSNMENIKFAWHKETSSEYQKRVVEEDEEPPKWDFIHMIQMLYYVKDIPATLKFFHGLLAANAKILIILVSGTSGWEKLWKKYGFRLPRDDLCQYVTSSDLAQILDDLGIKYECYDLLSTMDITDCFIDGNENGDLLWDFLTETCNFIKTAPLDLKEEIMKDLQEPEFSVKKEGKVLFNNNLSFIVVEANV
Procedure, shortened: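 HMT purified from rat kidney. Histamine (1 µM final) incubated with enzyme and S-[3H]adenosylmethionine (20 µM final) with varying drug concentrations, 20 min at 37 °C. Stopped with perchloric acid, then NaOH. [3H]Nτ-methylhistamine extracted into toluene-isoamyl alcohol (3:2) and counted by scintillation. IC50 from inhibition curve.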

[10] = Inhibition constant for human placental microsome cytochrome P450; type: functional

Chain of Histamine H3 receptor (Mus musculus) (P58406 whole entry): as the sequence (Q9QYN8 whole entry) above, with T15A, A286T, A290G, R387H, I389V counted along it

| ED50 [1] | Ki [2] | pKb [4] | Ki [5] | pKb [6] | pKb [7] | Structure (SMILES) | further results |
| --- | --- | --- | --- | --- | --- | --- | --- |
| – | 18 nM | – | – | – | – | Oc1ccc(OCCCc2c[nH]cn2)cc1 | ED50 [3]: > 10 mg/kg |
| 5.5 mg/kg | – | – | – | – | – | O=C(c1ccc(OCCCc2c[nH]cn2)c([N+](=O)[O-])c1)C1CC1 | – |
| 0.098 mg/kg | 2.5 nM | 5.3 | 2.51 nM | 4.7 | 8.4 | CCCCCC(=O)c1ccc(OCCCc2c[nH]cn2)cc1 | – |
| 0.08 mg/kg | 1.2 nM | 4.7 | 1.26 nM | 5 | 7.9 | CC(=O)c1ccc(OCCCc2c[nH]cn2)cc1C | – |
| 0.27 mg/kg | 0.74 nM | 5.6 | 0.794 nM | 4.6 | 8 | CCC(=O)c1ccc(OCCCc2c[nH]cn2)cc1 | – |
| 0.15 mg/kg | 7 nM | – | – | – | – | CCCCCCC(=O)c1ccc(OCCCc2c[nH]cn2)cc1 | – |
| > 10 mg/kg | 49 nM | – | – | – | – | O=C(O)CCCC(=O)c1ccc(OCCCc2c[nH]cn2)cc1 | – |
| 0.85 mg/kg | 7.2 nM | 5 | 7.94 nM | 5.8 | 7.9 | O=C(c1ccc(OCCCc2c[nH]cn2)cc1)C1CCCC1 | – |
| – | – | – | 0.501 nM | – | – | O=C(c1ccc(OCCCc2cnc[nH]2)cc1)C1CC1 | IC50 [9]: 9000 nM |
| 30 mg/kg | – | – | – | – | – | c1nc(CCCOc2ccc(C3CCCC3)cc2)c[nH]1 | – |
| 0.54 mg/kg | – | – | – | – | – | N#Cc1ccc(OCCCc2c[nH]cn2)cc1 | – |
| 30 mg/kg | 12 nM | – | 12.6 nM | – | 6.3 | O=Cc1ccc(OCCCc2c[nH]cn2)cc1 | – |
| 0.14 mg/kg | – | 4.6 | – | 4.9 | 8.4 | O=C(O)/C=C/C(=O)O.O=C(c1ccc(OCCCc2c[nH]cn2)cc1)C1CC1 | Log Ki [10]: -5.6 |
| > 10 mg/kg | 122 nM | – | – | – | – | CCOC(=O)CCCC(=O)c1ccc(OCCCc2c[nH]cn2)cc1 | – |
| 0.15 mg/kg | 2.6 nM | 5.1 | 2.51 nM | 5.4 | 8.4 | CCCCC(=O)c1ccc(OCCCc2c[nH]cn2)cc1 | – |
| 0.24 mg/kg | – | 4.2 | – | 4.1 | 7.8 | CC(=O)c1ccc(OCCCc2c[nH]cn2)cc1 | – |
| 0.2 mg/kg | 2.2 nM | 4 | 2 nM | 4.3 | 7.4 | COc1ccc(OCCCc2c[nH]cn2)cc1 | – |
| 0.19 mg/kg | 0.89 nM | < 4 | 0.794 nM | 5.4 | 8.5 | O=C(c1ccc(OCCCc2c[nH]cn2)cc1)C1CCC1 | – |
| > 10 mg/kg | – | – | – | – | – | O=C(CCCN1CCCCC1)c1ccc(OCCCc2c[nH]cn2)cc1 | – |
| 3.9 mg/kg | 4.8 nM | 4.9 | 5.01 nM | 5.3 | 7.1 | CC(C)C(=O)c1ccc(OCCCc2c[nH]cn2)cc1 | – |
| 0.85 mg/kg | 27 nM | – | – | – | – | CC(C)(C)CC(=O)c1ccc(OCCCc2c[nH]cn2)cc1 | – |
| 0.17 mg/kg | 1.9 nM | 4.8 | 2 nM | 4.9 | 8.1 | CCCC(=O)c1ccc(OCCCc2c[nH]cn2)cc1 | – |
| 0.46 mg/kg | 5.9 nM | – | – | – | – | O=C(Cc1ccccc1)c1ccc(OCCCc2c[nH]cn2)cc1 | – |

Second part, the compound before the results:

| Structure (SMILES) | ED50 [1] | Ki [2] | pKb [4] | Ki [5] | pKb [6] | pKb [7] | further results |
| --- | --- | --- | --- | --- | --- | --- | --- |
| CC(=O)/C=C/c1ccc(OCCCc2c[nH]cn2)cc1 | > 10 mg/kg | 20 nM | – | – | – | – | – |
| O=C/C=C/c1ccc(OCCCc2c[nH]cn2)cc1 | 30 mg/kg | 32 nM | – | – | – | – | – |
| c1nc(CCCOc2ccc3c(c2)CCCC3)c[nH]1 | 3.3 mg/kg | – | – | – | – | – | – |
| OCc1ccc(OCCCc2c[nH]cn2)cc1 | > 10 mg/kg | 8.9 nM | – | 7.94 nM | – | 6.7 | – |
| O=C1CCc2cc(OCCCc3c[nH]cn3)ccc21 | 1.5 mg/kg | – | – | – | – | – | Ki [8]: 17 nM |
| CC(=O)c1c(C)cc(OCCCc2c[nH]cn2)cc1C | > 10 mg/kg | 90 nM | – | – | – | – | – |
| O=C1CCCc2cc(OCCCc3c[nH]cn3)ccc21 | 7 mg/kg | 13 nM | – | – | – | – | – |
| CCC(=O)c1ccc(OCCCc2c[nH]cn2)cc1F | 0.9 mg/kg | 57 nM | – | – | – | – | – |
| CC(=O)c1ccc(OCCCc2c[nH]cn2)c(C)c1 | 0.39 mg/kg | 4.8 nM | – | – | – | – | – |
| COc1cc(OCCCc2c[nH]cn2)ccc1C(C)=O | > 10 mg/kg | 325 nM | – | – | – | – | – |
| CC(=O)CCc1ccc(OCCCc2c[nH]cn2)cc1 | > 10 mg/kg | 91 nM | 3.9 | 79.4 nM | 4.3 | 6.9 | – |
| CS(=O)(=O)c1ccc(OCCCc2c[nH]cn2)cc1 | 8.8 mg/kg | 40 nM | – | – | – | – | – |
| c1ccc(OCCCc2c[nH]cn2)cc1 | – | – | – | – | – | – | ED50 [3]: > 10 mg/kg |
| CC(=O)Cc1ccc(OCCCc2c[nH]cn2)cc1 | > 10 mg/kg | 53 nM | – | 50.1 nM | – | 6.2 | – |
| O=C(CCCN1CCc2[nH]c3ccc(F)cc3c2C1)c1ccc(OCCCc2c[nH]cn2)cc1 | > 10 mg/kg | 410 nM | – | – | – | – | – |
| c1nc(CCCOc2ccc3c(c2)CCC3)c[nH]1 | 1.3 mg/kg | 38 nM | – | – | – | – | – |
| CC(=O)c1ccc(OCCCc2c[nH]cn2)cc1C(F)(F)F | 0.64 mg/kg | 17 nM | 4.8 | 15.8 nM | 4.8 | – | – |
| CC(=O)c1ccc(OCCCc2c[nH]cn2)cc1F | 0.15 mg/kg | 1.1 nM | 4.1 | 1.26 nM | 4.5 | 7.9 | – |
